Measured values gathered from unrelated publications.
Lines come from different studies, so protocols differ.

Compound	tested on	test	system	conditions	measurement	result
CCOC(=O)C1CCCN1C(=O)c1ccc(NCc2cnc3nc(N)nc(N)c3n2)cc1 (centres unmarked)	Cytochrome P450 1A2 (CYP1A2, Homo sapiens, UniProt P05177)	enzyme activity, inhibitor, luciferase		10 µM	inhibition	-16%
O=S(=O)(NNc1nnc(Cl)c2ccccc12)c1ccc(F)cc1	Vero	cell growth or viability, MTT		62.5 µg/mL	viability	88.2%
COc1cc(C(=O)NC2CCN(C)CC2)c(F)cc1Nc1ncc(C(F)(F)F)c(Oc2cccc3c2C(=O)N(C)C3)n1			human, plasma	oral, 200 mg, multiple doses, once daily, patients	Vd/F	290 L
Cn1cnc2c1c(=O)n(CC(=O)Nc1c(Cl)cccc1Cl)c(=O)n2C	Vero	cell growth or viability, MTT		500 µg/mL	viability	25.3%
Cc1cc(Nc2cc(N3CCN(C)CC3)nc(/C=C/c3ccccc3)n2)n[nH]1			human, plasma	oral, 60 mg/m², patients	Vd/F	1710 L
COC(=O)C1CCN(C(=O)c2ccc(NCc3cnc4nc(N)nc(N)c4n3)cn2)CC1	Cytochrome P450 3A4 (CYP3A4, Homo sapiens, UniProt P08684)	enzyme activity, inhibitor, luciferase		10 µM	inhibition	-7.93%
CCNc1nc(Nc2ccc(F)c(Cl)c2)c2ccccc2n1	Vero	cell growth or viability, MTT		250 µg/mL	viability	20.6%
CC(C)(C)c1ccc(O)c(CN(Cc2cc(C(C)(C)C)ccc2O)C2CCC(NC(N)=O)CC2)c1 (centres unmarked)			male C57BL/6 mouse, plasma	intraperitoneal, 25 mg/kg, single dose	Cmax	3620 ng/mL
